# NPY-Y2 PAM-ag – potentiators or agonists of human neuropeptide Y receptor Y2; activation, % at 3.6 µM; 220,000 compounds, 0.45% hits; P49146; cells expressing NPY-Y2, potentiator/agonist read-out; in the data active = activation above about 27%;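 note: cells stimulated with NPY near EC25 plus isoproterenol at EC100; 0% = vehicle plus submaximal agonist and 100% = vehicle plus saturating agonist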
# EP2 modulator – modulators of human EP2 prostaglandin E2 receptor; EP2-expressing cells, cAMP HTRF FRET, PGE2 co-stimulation; induction, % at 25 µM; 260,000 compounds, 0.83% hits; AID 940;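 active = compounds whose cAMP rise, as percent of the full-agonist control response, exceeds 60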;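 note: rat C6 glioma line stably carrying human EP2 under a CMV promoter; the protocol text gives 20 µM as final concentration; 100% = response of wells given 1 µM PGE2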
# NPY Y1 blocker – antagonists of human neuropeptide Y receptor Y1. P25929. HEK293-CNG Y1 cells, membrane potential fluorescence; NPY at EC95, then isoproterenol. inhibition, % at 3.6 µM. 200,000 compounds, 1% hits;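 active = inhibition above the campaign mean inhibition of all tested compounds plus 3 SD, cut at about 20% in these data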;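 note: 0% = DMSO wells given NPY plus isoproterenol and 100% = isoproterenol alone without NPY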
# Target sequence (P25929 whole entry, looked up): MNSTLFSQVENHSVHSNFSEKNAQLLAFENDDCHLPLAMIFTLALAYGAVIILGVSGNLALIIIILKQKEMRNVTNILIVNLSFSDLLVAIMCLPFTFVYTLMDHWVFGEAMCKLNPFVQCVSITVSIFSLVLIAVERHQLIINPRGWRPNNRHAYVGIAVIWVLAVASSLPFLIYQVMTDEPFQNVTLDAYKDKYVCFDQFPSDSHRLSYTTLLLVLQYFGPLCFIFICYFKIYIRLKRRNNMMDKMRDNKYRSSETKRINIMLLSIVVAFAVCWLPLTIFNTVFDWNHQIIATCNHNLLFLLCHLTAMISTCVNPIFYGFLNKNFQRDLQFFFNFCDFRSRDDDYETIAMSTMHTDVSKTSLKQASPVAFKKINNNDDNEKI
#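 Material: HEK293 cells co-expressing NPY Y1 receptor and cyclic-nucleotide gated channel. Timing: compound incubation 1 h at room temperature, readout 45 min post-stimulation. Signal: fluorescence, membrane potential probe.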
# NPY-Y2 antag – NPY-Y2 (human) receptor antagonism. P49146. NPY-Y2 expressing cells, antagonist mode. inhibition, % at 2.7 µM. 140,000 compounds, 0.99% hits. AID 793; in the data active = inhibition above about 17%;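 note: 0% = vehicle with agonist challenge and 100% = reference antagonist with challenge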
# PGE2 EP2 inh – blocks the human prostaglandin E2 receptor EP2; C6 glioma cells expressing human EP2, cAMP TR-FRET; cells stimulated with saturating PGE2; inhibition, % at 25 µM; 260,000 compounds, 0.52% hits; AID 1422;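 active = percent inhibition above 40 after rounding to a whole number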;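 note: rat C6 glioma host cells with rolipram phosphodiesterase inhibitor present; the protocol text gives 20 µM as final concentration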
# NPY-Y1 PAM-ag – potentiates or activates human NPY-Y1 receptor. P25929. NPY-Y1 expressing cells, potentiator/agonist activation. activation, % at 3.6 µM. 220,000 compounds, 0.37% hits; in the data active = activation above about 33%, passing the limit was not always enough;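 note: cells stimulated with NPY at EC10 then isoproterenol at EC100; 0% = low agonist plus stimulus and 100% = saturating agonist plus stimulus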
# EP2 cAMP induct – human EP2 receptor cAMP induction, negative in counter-screens; shares compounds with EP2 modulator; 1,300 compounds, 47% hits; calls only at 20 µM (by protocol); C6 glioma EP2 cells, cAMP HTRF induction; plus low (about EC15) PGE2 agonist;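 active = cAMP induction above 50% in the main assay while under 30% in all four parallel counter assays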;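 note: rat C6 glioma cells stably expressing human EP2 receptor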
# The depositor's hits bear a star; i = inactive; · = not tested or not shown; + = active, no number; ! = not confirmed by another sample. Sampled rows, rich in hits. Any-hit rate of the full collection: about 2.8%.
SMILES,NPY-Y2 PAM-ag,EP2 modulator,NPY Y1 blocker,NPY-Y2 antag,PGE2 EP2 inh,NPY-Y1 PAM-ag,EP2 cAMP induct
COc1cc(NC(=S)NC(=O)c2cc(C)cc(C)c2)ccc1NC(=O)c1cccs1,-38,68*,9,0,13,-54,i
Cc1cc(C(=O)NCC(c2ccco2)N(C)C)no1 (configuration not stated),-1,71*,15,0,1,-1,i
O=C(O)c1cc2cc(F)ccc2[nH]1,3,113*!,0,2,12,-13,i
COCCn1nnnc1C(c1ccccn1)N1CCc2ccccc2C1 (configuration not stated),·,8,·,·,8,·,·
Oc1ccccc1C=NCCN=Cc1ccccc1O,-11,33,·,·,10,2,·
CCCCC(=O)C1CCN(Cc2ccccc2)CC1,-1,106*,5,1,8,-2,i
CCOCCCn1c(SCC(=O)Nc2ccc(C(C)=O)cc2)nc2ccccc2c1=O,·,-5,·,·,18,·,·
CC1CCN(c2ccccc2NC(=O)c2ccc(F)cc2)CC1,-13,75*,17,15,2,-22,i
CCOc1ccccc1CNC(=O)c1ccc(Sc2ccc(Cl)cc2)c(NC(C)=O)c1,-11,-17,3,2,10,-33,·
Cc1cc2c(cc1NC(=O)COc1ncnc3ccccc13)OCCO2,·,10,·,·,7,·,·
CN1CCCN(C(=O)Cc2c(Cl)cccc2Cl)c2nc3ccccc3nc21,-1,70*,6,2,9,0,+
Cc1ccc2nc(-c3ccccn3)c(Nc3ccccc3C)n2c1,36*,67*,7,·,10,46*,i
O=c1oc2c3c4c(cc2c(C(F)(F)F)c1CCN1CCOCC1)CCCN4CCC3,-2,73*,0,1,9,-7,i
CC(C)n1cc(-c2ccc(Cl)cc2)cc(C#N)c1=O,-4,68*,6,6,10,-22,i
CCN(CC)CCCNCC(=O)Nc1nc(C)cs1,·,-11,·,·,5,·,·
CCOC(=O)c1sc(Nc2ccccc2)nc1C,8,39,3,5,12,9,·
CSc1nc(Sc2ccccc2)c2ccccc2n1,-11,79*,2,6,14,-50,i
CCOc1ccccc1-c1nc2c(C(C)(C)C)nn(C)c2c(=O)[nH]1,10,84*,-4,·,15,6,+
CN1CCN(C(=O)CN(c2cccc(F)c2)S(C)(=O)=O)CC1,·,3,·,·,10,·,·
COc1cccc(/C=N/c2oc(-c3ccccc3)cc2C#N)c1O,2,78*,2,2,14,18,i
O=c1cc(N2CCCCC2)c(-c2ccccc2)nn1Cc1ccccc1Cl,0,70*,3,0,3,22,+
Cc1cccc(-n2c(CCc3ccccc3)nnc2SCC(=O)c2ccccc2)c1,-5,64*,1,8,8,8,i
O=C(O)c1ccc(C(=O)O)c(C(=O)Nc2ccc3c(c2)Cc2ccccc2-3)c1,·,92*,·,·,61*,·,+
CN(/N=C\c1ccc(O)c(O)c1)c1nc(-c2ccccc2)cc(-c2ccccc2)n1,4,67*,0,-3,9,-3,i
O=C(O)c1csc(N/N=C/c2ccc(Br)cc2)n1,-1,73*,-1,·,9,-19,i
SMILES,NPY-Y2 PAM-ag,EP2 modulator,NPY Y1 blocker,NPY-Y2 antag,PGE2 EP2 inh,NPY-Y1 PAM-ag,EP2 cAMP induct
CC(=O)c1ccc(-n2c(C)ccc2-c2ccccc2)cc1,2,90*,2,8,4,-7,+
COc1ccccc1OCCCOc1c(C)cc(C)cc1Br,-1,14,8,5,22,-22,·
O=C(OCC1CC(c2ccccc2Cl)=NO1)c1ccc(Br)cc1 (configuration not stated),-8,-2,-1,10,8,8,·
Cc1ccc2[nH]c3c(=S)nc[nH]c3c2c1,-15,88*,-3,2,12,-4,i
CCOC(=O)c1ccc(Nc2nc(C(=O)OCC)nc3ccccc23)cc1,-3,-5,2,0,14,8,·
CC(C(=O)Nc1ccc(C2CCCCC2)cc1)n1nc(-c2cccs2)cc(N)c1=O (configuration not stated),·,-47,·,·,6,·,·
COc1ccc(-n2c(-c3ccccc3)nnc2-c2ccc(Cl)cc2)cc1,-13,69*,8,11,9,-12,+
CCCCN1C(=O)/C(=C2\SC(N3CCCCC3)=NC2=O)c2ccccc21,10,65*,-1,2,7,1,+
Cn1c(SCC(=O)Nc2sc3c(c2C#N)CCCC3)nnc1-c1ccncc1,·,-13,·,·,7,·,·
COCCCNC(=S)N1CCC(NC(=O)Nc2ccc(F)cc2)CC1,·,-39,·,·,4,·,·
O=C(COc1ccc(Br)cc1)Nc1ccc(-c2nnc(-c3ccco3)o2)cc1,-7,75*,5,1,0,-4,i
O=C(Nc1ccccc1Cl)N1CCSc2ccccc21,2,77*,-3,·,9,-2,+
O=C(CN1CCN(Cc2ccc(Cl)cc2)CC1)N/N=C/c1cccs1,6,-17,·,·,12,-10,·
CCC(=O)N1N=C(c2ccccc2)CC1c1ccc([N+](=O)[O-])cc1 (configuration not stated),-1,48,3,2,12,7,·
O=c1c2ccccc2n(Cc2ccc(Cl)cc2)c(=O)n1Cc1ccco1,-4,51,4,4,4,-9,+
O=C(Nc1ccc(C(=O)N2CCCC2)cc1)c1ccccc1F,14,22,-2,2,4,11,·
Cc1ccc2nc(Nc3ccc4[nH]c(=O)[nH]c4c3)c(-n3nc(C)cc3C)nc2c1,12,86*,4,-4,7,-17,i
COC(=O)c1ccc(CSc2ncnc3c2oc2ccccc23)o1,8,66*,7,3,13,23,i
CCN1CCC(CCc2ccc(NC(=O)C3CC(=O)N(C)C3)cc2)C(C)C1 (configuration not stated),·,-32,·,·,7,·,·
CC1(C)OC(c2ccccc2)=C/C(=C/C=Nc2ccccc2)O1,5,66*,1,-1,14,3,i
CN1CCCC(CC2Oc3ccccc3Sc3ccccc32)C1 (configuration not stated),5,-61,13,8,13,-25,·
CCn1c(-c2ccccc2)c(C(=O)CCl)c2ccccc21,-9,78*,1,·,12,3,+

# Assay outcomes deposited in PubChem by several laboratories.
